# From ChEMBL document CHEMBL4152358, “In vitro and in vivo anti-inflammatory properties of imine resveratrol analogues” (Bioorg Med Chem, 2018)
# Activity calls are given as the source filed them. The calls are words filed in the database; no cut-off is given here.
# System: not listed separately
# Experiment: Antioxidant activity assessed as DPPH radical scavenging activity after 30 mins by spectrophotometric method
# Format: functional
# Method in brief: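 Left 30 min at room temperature in the dark and absorbance read at 510 nm. IC50 taken graphically from the linear range of the concentration versus scavenging plot. Run twice, each in triplicate.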
row,SMILES,IC50 [µM]
1,Oc1ccccc1/C=N/c1ccccc1O,35.9
2,O=C(O)c1ccc(/C=N/c2ccccc2O)cc1,36.6

# Next, values leading:
row,IC50 [µM],SMILES
1,49.1,Oc1ccc(/C=N/c2ccccc2O)c(O)c1
2,45.8,COc1ccc(/C=N/c2ccccc2O)cc1
3,34.1,O=C(O)c1ccccc1/C=N/c1ccccc1O
4,34.5,COc1ccc(/C=N/c2ccccc2O)cc1O

# System: RAW264.7
# Experiment: Antiinflammatory activity in mouse RAW264.7 cells assessed as inhibition of LPS/IFNgamma-induced NO production by measuring NO levels incubated with LPS/IFNgamma for 1 hr followed by compound addition measured after 48 hrs by Griess assay (reference value: 55 +/- 2.6 microM)
# Format: functional
row,SMILES,Activity [µM]
1,Oc1ccccc1/C=N/c1ccccc1O,5.9
2,Oc1ccc(/C=N/c2ccccc2O)c(O)c1,14.6
3,COc1ccc(/C=N/c2ccccc2O)cc1,4.8
4,O=C(O)c1ccccc1/C=N/c1ccccc1O,22.6
5,O=C(O)c1ccc(/C=N/c2ccccc2O)cc1,9.5
6,COc1ccc(/C=N/c2ccccc2O)cc1O,8.1

# System: RAW264.7
# Experiment: Antiinflammatory activity in mouse RAW264.7 cells assessed as inhibition of LPS-induced CCL-2 production by measuring CCL-2 levels incubated with LPS for 1 hr followed by compound addition measured after 48 hrs by ELISA (reference value: 12.73 +/- 0.10 ng/ml)
# Format: functional
row,SMILES,Activity [ng/mL]
1,Oc1ccccc1/C=N/c1ccccc1O,7.2
2,Oc1ccc(/C=N/c2ccccc2O)c(O)c1,5.5
3,COc1ccc(/C=N/c2ccccc2O)cc1,7.9
4,O=C(O)c1ccccc1/C=N/c1ccccc1O,6.1
5,O=C(O)c1ccc(/C=N/c2ccccc2O)cc1,3.7
6,COc1ccc(/C=N/c2ccccc2O)cc1O,9.7

# System: J774.A1
# Experiment: Antiinflammatory activity in mouse J774A.1 cells assessed as inhibition of LPS-induced IL-1beta production by measuring IL-1beta levels incubated with LPS for 1 hr followed by compound addition measured after 24 hrs by ELISA (reference value: 382.3 +/- 50 pg/ml)
# Format: functional
row,SMILES,Activity [pg/mL]
1,Oc1ccccc1/C=N/c1ccccc1O,62.3
2,Oc1ccc(/C=N/c2ccccc2O)c(O)c1,188.3
3,COc1ccc(/C=N/c2ccccc2O)cc1,88.2
4,O=C(O)c1ccccc1/C=N/c1ccccc1O,76.7
5,O=C(O)c1ccc(/C=N/c2ccccc2O)cc1,53.4
6,COc1ccc(/C=N/c2ccccc2O)cc1O,120.3

# System: RAW264.7
# Experiment: Antiinflammatory activity in mouse RAW264.7 cells assessed as inhibition of LPS-induced IL-6 production by measuring IL-6 levels incubated with LPS for 1 hr followed by compound addition measured after 48 hrs by ELISA (reference value: 2.9 +/- 0.3 ng/ml)
# Format: functional
row,SMILES,Activity [ng/mL]
1,Oc1ccccc1/C=N/c1ccccc1O,2.5
2,Oc1ccc(/C=N/c2ccccc2O)c(O)c1,2.3
3,COc1ccc(/C=N/c2ccccc2O)cc1,2.1
4,O=C(O)c1ccccc1/C=N/c1ccccc1O,2.3
5,O=C(O)c1ccc(/C=N/c2ccccc2O)cc1,2.2
6,COc1ccc(/C=N/c2ccccc2O)cc1O,2.4

# System: RAW264.7
# Experiment: Antiinflammatory activity in mouse RAW264.7 cells assessed as inhibition of LPS-induced IL-12 production by measuring IL-12 levels incubated with LPS for 1 hr followed by compound addition measured after 48 hrs by ELISA (reference value: 4839.2 +/- 2.2 pg/ml)
# Format: functional
row,SMILES,Activity [pg/mL]
1,Oc1ccccc1/C=N/c1ccccc1O,5.5
2,Oc1ccc(/C=N/c2ccccc2O)c(O)c1,9.3
3,COc1ccc(/C=N/c2ccccc2O)cc1,4.7
4,O=C(O)c1ccccc1/C=N/c1ccccc1O,34
5,O=C(O)c1ccc(/C=N/c2ccccc2O)cc1,12.7
6,COc1ccc(/C=N/c2ccccc2O)cc1O,7.7

# System: RAW264.7
# Experiment: Antiinflammatory activity in mouse RAW264.7 cells assessed as inhibition of LPS-induced TNFalpha production by measuring TNFalpha levels incubated with LPS for 1 hr followed by compound addition measured after 48 hrs by ELISA (reference value: 58.6 +/- 7.4 ng/ml)
# Format: functional
row,SMILES,Activity [ng/mL]
1,Oc1ccccc1/C=N/c1ccccc1O,58.4
2,Oc1ccc(/C=N/c2ccccc2O)c(O)c1,44.8
3,COc1ccc(/C=N/c2ccccc2O)cc1,44.2
4,O=C(O)c1ccccc1/C=N/c1ccccc1O,57.4
5,O=C(O)c1ccc(/C=N/c2ccccc2O)cc1,30.6
6,COc1ccc(/C=N/c2ccccc2O)cc1O,60.5

# System: Murine T-cell line
# Experiment: Antiproliferative activity against Con-A-induced T cells isolated from splenocytes of C57/BL6 mouse at 50 uM incubated with Con-A for 1 hr followed by compound addition measured after 72 hrs by MTT assay
# Format: functional, cell-based
# Method in brief: (§1)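 C57BL/6 splenocytes (1x10⁵/well) cultured in RPMI 1640 with 10% FBS. Stimulated 1 h with Con A 5 µg/mL (T cells) or E. coli LPS 1 µg/mL (B cells) at 37°C, 5% CO₂. Treated at 50 µM and cultured 72 h more, then read by MTT. Expressed as % proliferation relative to untreated stimulated cells.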
row,SMILES,Activity
1,Oc1ccccc1/C=N/c1ccccc1O,Active
2,COc1ccc(/C=N/c2ccccc2O)cc1,Active
3,O=C(O)c1ccccc1/C=N/c1ccccc1O,Active
4,O=C(O)c1ccc(/C=N/c2ccccc2O)cc1,Active

# System: B-cell line
# Experiment: Antiproliferative activity against LPS-induced B cells isolated from splenocytes of C57/BL6 mouse at 50 uM incubated with LPS for 1 hr followed by compound addition measured after 72 hrs by MTT assay
# Format: functional, cell-based
# Method in brief: as §1
row,SMILES,Activity
1,Oc1ccccc1/C=N/c1ccccc1O,Active
2,COc1ccc(/C=N/c2ccccc2O)cc1,Active
3,O=C(O)c1ccccc1/C=N/c1ccccc1O,Active
4,O=C(O)c1ccc(/C=N/c2ccccc2O)cc1,Active

# System: RAW264.7
# Experiment: Immunomodulatory activity in LPS-stimulated mouse RAW264.7 cells assessed as decrease in CD80 expression at 50 uM incubated with LPS for 1 hr followed by compound addition measured after 24 hrs by flow cytometry
# Format: functional, cell-based
# Method in brief: (§2)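 RAW 264.7 cells (4 x 10⁵/well, triplicate) given E. coli LPS 1 µg/mL for 1 h, then treated at 50 µM for 24 h. Cells Fc-blocked with anti-CD16/32 and stained with FITC anti-CD80, anti-CD86 or anti-MHC II (I-A^b). Two independent experiments.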
row,SMILES,Activity
1,Oc1ccccc1/C=N/c1ccccc1O,inactive
2,Oc1ccc(/C=N/c2ccccc2O)c(O)c1,Active
3,COc1ccc(/C=N/c2ccccc2O)cc1,Active
4,O=C(O)c1ccccc1/C=N/c1ccccc1O,inactive
5,O=C(O)c1ccc(/C=N/c2ccccc2O)cc1,Active
6,COc1ccc(/C=N/c2ccccc2O)cc1O,Active

# System: RAW264.7
# Experiment: Immunomodulatory activity in LPS-stimulated mouse RAW264.7 cells assessed as decrease in CD86 expression at 50 uM incubated with LPS for 1 hr followed by compound addition measured after 24 hrs by flow cytometry
# Format: functional, cell-based
# Method in brief: as §2
row,SMILES,Activity
1,COc1ccc(/C=N/c2ccccc2O)cc1,Active
2,O=C(O)c1ccc(/C=N/c2ccccc2O)cc1,Active

# System: RAW264.7
# Experiment: Immunomodulatory activity in LPS-stimulated mouse RAW264.7 cells assessed as decrease in MHC-2 expression at 50 uM incubated with LPS for 1 hr followed by compound addition measured after 24 hrs by flow cytometry
# Format: functional, cell-based
# Method in brief: as §2
row,SMILES,Activity
1,Oc1ccccc1/C=N/c1ccccc1O,inactive
2,Oc1ccc(/C=N/c2ccccc2O)c(O)c1,inactive
3,COc1ccc(/C=N/c2ccccc2O)cc1,inactive
4,O=C(O)c1ccccc1/C=N/c1ccccc1O,inactive
5,O=C(O)c1ccc(/C=N/c2ccccc2O)cc1,inactive
6,COc1ccc(/C=N/c2ccccc2O)cc1O,inactive

# System: Mus musculus
# Experiment: Antiinflammatory activity in Balb/c mouse ear edema model assessed as inhibition of croton oil-induced ear edema at 0.1 mg/ear administered topically immediately post croton oil treatment and measured after 4 hrs relative to control
# Format: functional
# Method in brief: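 Female Balb/c mice 8–10 weeks old (n = 6/group). 20 µL of 2.5% v/v croton oil applied to the inner surface of the right ear, acetone vehicle to the left. Treatment given topically straight after, 0.1 mg/ear in 20 µL, with acetone as negative control. Killed at 4 h and 6 mm plugs taken from both ears. Edema read as right minus left ear plug weight, mean S.D.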
row,SMILES,inhibition (INH) [%]
1,COc1ccc(/C=N/c2ccccc2O)cc1,40
2,O=C(O)c1ccc(/C=N/c2ccccc2O)cc1,40
3,C[C@@H]1C[C@H]2[C@@H]3CCC4=CC(=O)C=C[C@]4(C)[C@@]3(F)[C@@H](O)C[C@]2(C)[C@@]1(O)C(=O)CO [DEXAMETHASONE],90

# System: Mus musculus
# Experiment: Antiinflammatory activity in croton oil-induced Balb/c mouse ear edema model assessed as inhibition of leucocyte infiltration at 0.1 mg/ear administered topically immediately post croton oil treatment and measured after 4 hrs by hematoxylin and eosin staining based light microscopic method
# Format: functional, organism-based
# Method in brief: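 Ear plugs from the 4 h croton oil edema test in Balb/c mice were fixed 24 h in 70% ethanol, kept in 10% formalin, paraffin-embedded and cut at 4 µm. Sections stained with H&E and leucocyte infiltration judged qualitatively by light microscopy at 400x.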
row,SMILES,inhibition of leucocyte infiltration (qualitative)
1,COc1ccc(/C=N/c2ccccc2O)cc1,Active
2,O=C(O)c1ccc(/C=N/c2ccccc2O)cc1,Active
3,C[C@@H]1C[C@H]2[C@@H]3CCC4=CC(=O)C=C[C@]4(C)[C@@]3(F)[C@@H](O)C[C@]2(C)[C@@]1(O)C(=O)CO [DEXAMETHASONE],Active

# System: Mus musculus
# Experiment: Effect on IL-1beta production in ear tissue of croton oil-induced Balb/c mouse ear edema model at 0.1 mg/ear administered topically immediately post croton oil treatment by ELISA
# Format: functional, organism-based
# Method in brief: (§3)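 Half of each ear plug from the 4 h croton oil edema test (topical 0.1 mg/ear) was homogenized in extraction buffer (BSA 0.5%, PMSF 0.1%, […], EDTA 10mM, aprotinin 20kIU/ml) and spun at 440g for 15 min at 4 °C. IL-1β, IL-6 or CCL-2 in the supernatant measured by ELISA.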
row,SMILES,Activity
1,COc1ccc(/C=N/c2ccccc2O)cc1,inactive
2,O=C(O)c1ccc(/C=N/c2ccccc2O)cc1,inactive

# System: Mus musculus
# Experiment: Inhibition of myeloperoxidase activity in ear tissue of croton oil-induced Balb/c mouse ear edema model at 0.1 mg/ear administered topically immediately post croton oil treatment by spectrophotometric method
# Format: functional, organism-based
# Method in brief: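 Ear tissue homogenized in PBS and the pellet resuspended in 0.5% HTAB, then given 3 freeze/thaw cycles. Cleared supernatant mixed 1:1 with 6 mM o-phenylenediamine in 10 mM citrate pH 4.5, with 20% H₂O₂ added. Stopped after 15 min with 1 M H₂SO₄ and read spectrophotometrically.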
row,SMILES,inhibition
1,COc1ccc(/C=N/c2ccccc2O)cc1,Active
2,O=C(O)c1ccc(/C=N/c2ccccc2O)cc1,Active

# System: Mus musculus
# Experiment: Inhibition of IL-6 production in ear tissue of croton oil-induced Balb/c mouse ear edema model at 0.1 mg/ear administered topically immediately post croton oil treatment by ELISA
# Format: functional, organism-based
# Method in brief: as §3
row,SMILES,inhibition
1,COc1ccc(/C=N/c2ccccc2O)cc1,Active
2,O=C(O)c1ccc(/C=N/c2ccccc2O)cc1,Active

# System: Mus musculus
# Experiment: Inhibition of CCL-2 production in ear tissue of croton oil-induced Balb/c mouse ear edema model at 0.1 mg/ear administered topically immediately post croton oil treatment by ELISA
# Format: functional, organism-based
# Method in brief: as §3
row,SMILES,inhibition
1,COc1ccc(/C=N/c2ccccc2O)cc1,Active
2,O=C(O)c1ccc(/C=N/c2ccccc2O)cc1,Active

# System: RAW264.7
# Experiment: Antiinflammatory activity in mouse RAW264.7 cells assessed as inhibition of LPS/IFNgamma-induced NO production at 50 uM incubated with LPS/IFNgamma for 1 hr followed by compound addition measured after 48 hrs by Griess assay relative to control
# Format: functional
row,SMILES,inhibition at 50 µM [%]
1,Oc1ccccc1/C=N/c1ccccc1O,90
2,Oc1ccc(/C=N/c2ccccc2O)c(O)c1,90
3,COc1ccc(/C=N/c2ccccc2O)cc1,90
4,O=C(O)c1ccc(/C=N/c2ccccc2O)cc1,90
5,COc1ccc(/C=N/c2ccccc2O)cc1O,90
